Source: article PMC10337234 (Nature chemical biology, 2023)

What was measured:
NONO C145 [1] = biological target: T1, NONO C145 (Homo sapiens, UniProt Q15233); test: Cysteine-directed MS-ABPP, engagement of NONO C145 in 22Rv1 cells; assay type: binding; conditions: 1 h
T1 sequence (Q15233 1-471): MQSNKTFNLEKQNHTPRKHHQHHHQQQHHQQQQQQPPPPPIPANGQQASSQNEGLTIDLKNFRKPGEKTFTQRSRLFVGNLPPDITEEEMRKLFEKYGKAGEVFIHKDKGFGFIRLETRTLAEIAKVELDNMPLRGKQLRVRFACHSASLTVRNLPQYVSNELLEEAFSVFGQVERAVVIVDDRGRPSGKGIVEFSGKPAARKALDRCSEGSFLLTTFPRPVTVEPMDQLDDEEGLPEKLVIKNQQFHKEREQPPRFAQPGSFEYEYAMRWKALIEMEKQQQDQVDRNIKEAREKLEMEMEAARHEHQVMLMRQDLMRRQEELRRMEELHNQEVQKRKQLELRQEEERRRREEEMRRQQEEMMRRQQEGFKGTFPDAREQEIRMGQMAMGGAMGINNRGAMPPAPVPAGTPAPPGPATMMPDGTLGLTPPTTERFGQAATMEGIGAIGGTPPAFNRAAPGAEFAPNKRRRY
Procedure, shortened: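 22Rv1 cells were seeded at 2 × 10^6 per 10-cm plate and grown for 48 h. They were treated in situ with 20 μM test compound or DMSO for 1 h, then analysed by cysteine-directed MS-ABPP. Engagement was taken from the DMSO versus compound reactivity ratio, capped at 10 and 0.1. Values are means of three independent experiments, counting cysteines quantified in at least two.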

22Rv1 cells [2] = test: Cell growth inhibition assay; assay type: cell-based, human; conditions: 22Rv1, 6 d, versus (S)-SKBG-1
Procedure, shortened: (§1)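 Cells were seeded at 5,000 per well for 16 h. They were then given 0.1% DMSO or test compound in 0.1% DMSO (threefold dilutions from 50 μM, eight concentrations) until DMSO controls were confluent: 6 d for 22Rv1, 5 d for MCF7, 4 d for HeLa and HT1080. CellTiterGlo was added for 30 min at room temperature and luminescence read. Signals were normalized to DMSO, with four replicate wells per concentration. EC50 came from a four-parameter variable-slope fit.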

22Rv1 cells [3] = test: RNA-seq of sgControl 22Rv1 cells; assay type: cell-based, human; conditions: 20 μM, 4 h, log2 (fold change) < −0.5, Padj < 0.01, versus (S)-SKBG-1 or DMSO
NONO = biological target: T2, NONO (Homo sapiens, UniProt Q15233); test: Immunofluorescence of NONO nuclear foci in 22Rv1 cells; assay type: cell-based; conditions: 20 μM, 1 h to 24 h
T2 sequence (Q15233 1-471): T1 sequence (Q15233 1-471)

MCF7 cells = test: Cell growth inhibition assay; assay type: cell-based, human; conditions: MCF7, 5 days, versus (S)-SKBG-1
Procedure, shortened: as §1

AR-FL mRNA = test: QuantiGene assay for AR-FL mRNA expression in 22Rv1 cells; assay type: cell-based; conditions: Homo sapiens, 22Rv1, 6 h, read-out: IC50 for AR-FL transcript suppression
NONO C145 [4] = biological target: T1, NONO C145; assay type: binding
Procedure, shortened: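 HEK293T cells were seeded at 5 × 10^5 overnight and PEI-transfected with FLAG-tagged WT or C145S NONO, or empty vector, for 48 h. Cells were then given test compound or 0.1% DMSO in situ for 2 h, followed by a cysteine-reactive alkyne probe (20 μM, 1 h, 37 °C). Lysates (2 mg ml–1) were click-conjugated to rhodamine/TAMRA-azide and run on SDS-PAGE. The FLAG-NONO band was quantified by in-gel fluorescence. Four independent experiments gave the IC50.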

HeLa cells = test: Cell growth inhibition assay; assay type: cell-based, human; conditions: 4 days, versus (S)-SKBG-1
Procedure, shortened: as §1

AR-V7 mRNA = test: QuantiGene assay for AR-V7 mRNA expression in 22Rv1 cells; assay type: cell-based; conditions: Homo sapiens, 22Rv1, 6 h, read-out: IC50 for AR-V7 transcript suppression
HT1080 cells = test: Cell growth inhibition assay; assay type: cell-based, human; conditions: HT1080, 4 days, versus (S)-SKBG-1
Procedure, shortened: as §1

Row | engagement of NONO C145 (NONO C145 [1]; 22Rv1 cells, 20 μM) | SMILES | cell growth effect (22Rv1 cells [2]) | number of transcripts substantially and significantly decreased (22Rv1 cells [3]) | formation of subnuclear foci of NONO (NONO) | cell growth effect (MCF7 cells) | inhibition at 20 µM (NONO C145 [1]; read-out: engagement of NONO C145) [%] | IC50 (AR-FL mRNA) [µM] | IC50 (NONO C145 [4]) [µM] | cell growth effect (HeLa cells) | IC50 (AR-V7 mRNA) [µM] | cell growth effect (HT1080 cells)
1 | not by the inactive controls | COc1ccc(CNC(=O)[C@@H]2CN(C(=O)CCl)CCN2S(=O)(=O)c2ccc(OC)cc2)cc1 [(S)-SKBG-1] | – | – | – | – | – | – | – | – | – | –
2 | – | COc1ccc(CNC(=O)[C@H]2CN(C(=O)CCl)CCN2S(=O)(=O)c2ccc(OC)cc2)cc1 [(R)-SKBG-1] | stereoselective cell growth impairment | ~ 1,000 transcripts | induced the formation of large subnuclear foci of NONO | stereoselective cell growth impairment | > 50 | 2.7 to 5.5 | 5.7 | stereoselective cell growth impairment | 2.7 to 5.5 | stereoselective cell growth impairment
